One may read the IC50 as the concentration needed to halve the response being measured. In general, Ki refers to a measure of affinity in units of concentration, obtained from inhibition or displacement. A lower Ki goes with a stronger hold on the target.

For test [1], the target named is T1, Transient receptor potential cation channel subfamily V member 1 (Homo sapiens, UniProt Q8NER1). Put plainly: Antagonist activity at human recombinant TRPV1 expressed in HEK293 cells assessed as inhibition of capsaicin-induced calcium by FLIPR method. The format is functional, cell-based. The method in brief: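 Stably transfected hTRPV1/HEK293 cells grown on poly-D-lysine for 2 days, then loaded with Fluo-3/AM for 1 h. Each well receives a single compound concentration. Intracellular Ca2+ is read by FLIPR for 3 min before capsaicin is added at a final 15 nM to fully activate TRPV1. Antagonist potency is reported as IC50.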
T1 sequence (Q8NER1 whole entry): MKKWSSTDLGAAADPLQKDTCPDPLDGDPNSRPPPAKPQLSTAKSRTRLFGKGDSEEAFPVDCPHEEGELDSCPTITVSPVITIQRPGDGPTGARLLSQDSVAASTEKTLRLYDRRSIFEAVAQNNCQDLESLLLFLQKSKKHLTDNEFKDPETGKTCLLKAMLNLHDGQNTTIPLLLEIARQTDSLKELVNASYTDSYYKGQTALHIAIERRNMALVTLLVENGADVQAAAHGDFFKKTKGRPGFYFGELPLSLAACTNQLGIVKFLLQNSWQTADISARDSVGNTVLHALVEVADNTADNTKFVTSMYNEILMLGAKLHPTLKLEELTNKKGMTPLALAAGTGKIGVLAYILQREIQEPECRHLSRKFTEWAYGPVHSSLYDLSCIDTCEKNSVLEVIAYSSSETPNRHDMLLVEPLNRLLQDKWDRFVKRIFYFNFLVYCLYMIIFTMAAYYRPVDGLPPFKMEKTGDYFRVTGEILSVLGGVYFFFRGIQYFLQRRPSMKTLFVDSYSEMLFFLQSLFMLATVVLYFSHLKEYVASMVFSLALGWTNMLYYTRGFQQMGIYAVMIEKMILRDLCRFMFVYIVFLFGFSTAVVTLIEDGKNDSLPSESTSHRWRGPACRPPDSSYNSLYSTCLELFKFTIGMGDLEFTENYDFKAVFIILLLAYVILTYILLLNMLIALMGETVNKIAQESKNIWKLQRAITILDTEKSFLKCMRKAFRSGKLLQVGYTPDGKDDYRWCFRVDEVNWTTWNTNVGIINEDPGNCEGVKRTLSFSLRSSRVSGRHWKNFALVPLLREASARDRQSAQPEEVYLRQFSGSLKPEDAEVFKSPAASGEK

Test [2] has as its target T1, Transient receptor potential cation channel subfamily V member 1. In words: Displacement of [3H]RTX from human TRPV1 expressed in HEK293 cells. The format is cell-based. The method in brief:
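Membranes from hTRPV1/HEK293 cells, prepared in HEPES buffer pH 7.4 (20 mM HEPES, NaCl, sucrose, MgCl2, CaCl2, KCl). Incubated 60 min at 37 °C with 0.3–0.6 nM [3H]-RTX. Samples cooled on ice, alpha-acid glycoprotein added, then centrifuged and pellets counted by scintillation. Nonspecific binding defined with 200 nM unlabeled RTX. Reported as Ki.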

Turning to `O=C(Nc1cccc2cnccc12)NC1CCc2cc(Br)ccc2C1Cc1ccccc1` (centres undefined), the IC50 in test [1] was found to be 17 nM. The same molecule returned a Ki in test [2] of 2 nM.

As to `COc1ccc(C(C)CNC(=O)Nc2cccc3cnccc23)cc1` (centres undefined), in test [1], the IC50 was found to be 680 nM. This molecule also showed an inhibition constant (Ki) in test [2] of 1290 nM.

With `O=C(Nc1cccc2cnccc12)NC1CCc2cc(F)ccc2C1Cc1ccoc1` (centres undefined), the IC50 in test [1] turned out to be 83 nM. The molecule further displayed a Ki in test [2] of 16 nM.

As for `O=C(Nc1cccc2cnccc12)NC1CCc2cc(Cl)ccc2C1Cc1ccccc1` (centres undefined), in test [1], the IC50 is 63 nM. This molecule gave an inhibition constant Ki in test [2] of 11 nM.

Take `O=C(Nc1cccc2cnccc12)NC1CCc2cc(O)ccc2C1Cc1ccccc1` (centres undefined): the 50% inhibitory concentration (IC50) in test [1] was 200 nM.

For the molecule `O=C(Nc1cccc2cnccc12)NC1CCc2cc(F)ccc2C1Cc1ccc(C(F)(F)F)cc1` (centres undefined), the IC50 in test [1] amounted to 10 nM. Further, the affinity in test [2] corresponds to a Ki of 1 nM.

As for `COc1ccc2c(c1)CCC(NC(=O)Nc1cccc3ccc(O)cc13)C2Cc1ccccc1` (centres undefined), the IC50 in test [1] came out at 60 nM. This molecule also returned an inhibition constant (Ki) in test [2] of 10 nM.

Consider `COc1ccc(C(CNC(=O)Nc2cccc3cnccc23)Cc2cccnc2)cc1` (centres undefined), for which the IC50 in test [1] was 184 nM. Moreover, the Ki in test [2] is 578 nM.

For `COc1ccc2c(c1)CCC(NC(=O)Nc1cccc3cnccc13)C2Cc1cccnc1` (centres undefined), the 50% inhibitory concentration (IC50) in test [1] was over 1000 nM.

With `O=C(Nc1cccc2cnccc12)NC1CCc2c(Cl)cccc2C1Cc1ccccc1` (centres undefined), in test [1], the half-maximal inhibitory concentration (IC50) was determined as 16 nM. Moreover, the affinity in test [2] corresponds to a Ki of 2 nM.

As for `COc1ccc(C(CNC(=O)Nc2cccc3cnccc23)Cc2ccccc2)cc1` (centres undefined), the IC50 in test [1] came to 14 nM. In addition, the Ki in test [2] worked out at 6 nM.

Turning to `O=C(Nc1cccc2cnccc12)NC1CCc2ccc(Cl)cc2C1Cc1ccccc1` (centres undefined), the IC50 in test [1] is 86 nM. In test [2], this molecule registered an inhibitory constant (Ki) of 5 nM.

Take `O=C(Nc1cccc2cnccc12)NC1CCc2cc(F)ccc2C1Cc1cccs1` (centres undefined): the IC50 in test [1] came to 140 nM. The molecule further returned a Ki in test [2] of 4 nM.

On to `O=C(NCC(Cc1cccc(C(F)(F)F)c1)c1ccc(F)cc1)Nc1cccc2cnccc12` (centres undefined), for which the 50% inhibitory concentration (IC50) in test [1] came out at 19 nM. The same molecule showed a Ki in test [2] of 20 nM.

The molecule `O=C(NCC(Cc1ccccc1)c1ccc(C(F)(F)F)cc1)Nc1cccc2cnccc12` (centres undefined) gave an inhibition constant Ki in test [2] of 4 nM.

For the molecule `O=C(Nc1cccc2ccc(O)cc12)NC1CCc2cc(F)ccc2C1Cc1ccc(C(F)(F)F)cc1` (centres undefined), the concentration for half-maximal inhibition (IC50) in test [1] is 360 nM. In test [2], this molecule had a Ki of 22 nM.

On to `COc1cc2c(cc1OC)C(Cc1ccccc1)C(NC(=O)Nc1cccc3cnccc13)CC2` (centres undefined), for which the half-maximal inhibitory concentration (IC50) in test [1] turned out to be 230 nM. Also, affinity in test [2] was put at a Ki of 20 nM.

For `COc1ccc2c(c1)CCC(NC(=O)Nc1cccc3cnccc13)C2Cc1ccc(C(F)(F)F)cc1` (centres undefined), the IC50 in test [1] was found to be 2 nM. In test [2], this molecule registered an inhibition constant (Ki) of 2 nM.

Regarding `O=C(NCC(Cc1ccccc1)c1ccc(F)cc1)Nc1cccc2cnccc12` (centres undefined), the IC50 in test [1] is 5 nM. In test [2], this molecule showed a Ki of 8 nM.

With `N#CCC1c2ccc(Cl)cc2CCC1NC(=O)Nc1cccc2cnccc12` (centres undefined), the IC50 in test [1] is over 1000 nM.

With `COc1ccc2c(c1)CCC(NC(=O)Nc1cccc3cnccc13)C2Cc1ccc(Br)cc1` (centres undefined), the IC50 in test [1] turned out to be 22 nM. This molecule also displayed a Ki in test [2] of 1 nM.

With `COc1ccc(CC2c3ccc(OC)cc3CCC2NC(=O)Nc2cccc3cnccc23)cc1` (centres undefined), in test [1], the half-inhibitory concentration (IC50) came out at 36 nM. Further, the inhibition constant (Ki) in test [2] was found to be 8 nM.

`COc1ccc2c(c1)CCC(NC(=O)Nc1cccc3cnccc13)C2Cc1ccc(C#N)cc1` (centres undefined): the half-maximal inhibitory concentration (IC50) in test [1] worked out at 21 nM. In test [2], this molecule came in with a Ki of 17 nM.

As for `COc1ccc2c(c1)CCC(NC(=O)Nc1cccc3cnccc13)C2Cc1cccc(Cl)c1` (centres undefined), the IC50 in test [1] turned out to be 13 nM. Besides, the Ki in test [2] came to 2 nM.

Regarding `C=CCC1c2ccc(F)cc2CCC1NC(=O)Nc1cccc2cnccc12` (centres undefined), in test [1], the IC50 was found to be 100 nM. Moreover, the inhibition constant Ki in test [2] stood at 2 nM.

`O=C(Nc1cccc2cnccc12)NC1CCc2cc(F)ccc2C1Cc1ccccc1` (centres undefined): the half-maximal inhibitory concentration (IC50) in test [1] worked out at 12 nM. For the same molecule, in test [2], the affinity corresponds to a Ki of 4 nM.

On to `O=C(Nc1cccc2cnccc12)NC1CCc2ccccc2C1Cc1ccccc1` (centres undefined), for which the IC50 in test [1] came to 20 nM. The affinity in test [2] corresponds to a Ki of 4 nM.

Regarding `O=C(Nc1cccc2cnccc12)NC1CCc2cc(F)ccc2C1CC1CC1` (centres undefined), in test [1], the 50% inhibitory concentration (IC50) worked out at 350 nM. Further, in test [2], the affinity corresponds to a Ki of 0.8 nM.

Take `COc1ccc2c(c1)CCC(NC(=O)Nc1cccc3cnccc13)C2Cc1ccccc1` (centres undefined): in test [1], the IC50 worked out at 25 nM. This molecule also had an inhibitory constant (Ki) in test [2] of 3 nM.

Source of the values: ChEMBL document CHEMBL1140534, “Heteroaryl beta-tetralin ureas as novel antagonists of human TRPV1” (Bioorg Med Chem Lett, 2007).
